Our source for the ILS and Activity values is ChEMBL document CHEMBL3272089, “Synthesis and antitumor activity of dihydro-5-azacytidine, a hydrolytically stable analogue of 5-azacytidine” (J Med Chem, 1977).

The structures appear in SMILES notation. Calls of active or inactive are those of the source. The calls are words filed in the database; no cut-off is given here.

For experiment [1], the system named is L1210. In words: Antitumor activity against mouse L1210 cells allografted in ip dosed mouse assessed as increase in life span at MNTD administered qd on day 1, 5 and 9 post tumor implantation relative to control. It counts as functional. In short, it runs like this: (§1)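 L1210 implanted ip in mice. Compound given ip in 0.9% saline on the listed schedule across a dose-response range. % ILS reported at the highest nontoxic dose, or at the dose giving maximal ILS for active compounds. Test minus control body-weight change on day 5 at the highest nontoxic dose.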

The test system of experiment [2] is L1210. Description: Antitumor activity against mouse L1210 cells allografted in ip dosed mouse assessed as change in body weight at MNTD administered qd on day 1, 5 and 9 post tumor implantation measured on day 5 relative to control. It counts as functional. In short, it runs like this: (§2)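 Doses were given ip in 0.9% saline after ip L1210 implantation, as a dose–response series. The reading is the difference in average body weight change (g) between test (T) and control (C) groups, measured on day 5 at the highest nontoxic dose tested.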

Experiment [3] deals with L1210. Description: Cytotoxicity against mouse L1210 cells assessed as cessation of growth. It counts as functional, cell-based.
For experiment [4], the system named is L1210. In words: Cytotoxicity against mouse L1210 cells assessed as cessation of growth in presence of cytidine. It counts as functional, cell-based.
For experiment [5], the system named is L1210. In words: Cytotoxicity against mouse L1210 cells assessed as cessation of growth in presence of uridine. It counts as functional, cell-based.
The test system of experiment [6] is L1210. Description: Antitumor activity against mouse L1210 cells allografted in ip dosed mouse assessed as increase in life span at MNTD administered qd from day 1 to day 9 post tumor implantation relative to control. It counts as functional. In short, it runs like this: as §1
For experiment [7], the system named is L1210. In words: Antitumor activity against mouse L1210 cells allografted in ip dosed mouse assessed as change in body weight at MNTD administered qd from day 1 to day 9 post tumor implantation measured on day 5 relative to control. The class given is functional. In short, it runs like this: as §2

Broadly, the ILS is how much longer treated animals lived than controls.

In the case of `NC1=NC(=O)N([C@@H]2O[C@H](CO)[C@H]3O[B-]4(O[C@H]32)O[C@@H]2[C@H](O4)[C@@H](CO)O[C@H]2N2CNC(N)=NC2=O)CN1.[Na+]` (stereo partly specified), the ILS in the experiment with L1210 [1] is listed as 80%. The Activity in the experiment with L1210 [2] is recorded as -1.5 g.
For `Cl.NC1=NC(=O)NCN1`, the ILS in the experiment on L1210 [1] is 0%. The Activity with L1210 [2] came out at 1 g.
In the same order, the values of `NC(N)=NC(=O)N[C@@H]1O[C@H](CO)[C@@H](O)[C@H]1O` are 0% and -2.2 g.
Turning to `NC1=NC(=O)N([C@@H]2O[C@H](CO)[C@@H](O)[C@H]2O)CN1` [listing 1 of 2 here], the result with L1210 [3] was Active. The result in the experiment on L1210 [4] and with L1210 [5] was inactive.
`NC1=NC(=O)N([C@@H]2O[C@H](CO)[C@@H](O)[C@H]2O)CN1` [listing 2 of 2 here]: the ILS in the experiment on L1210 [6] is 86%. Moreover, the Activity in the experiment on L1210 [7] was -3.2 g.
